# Data reported in ChEMBL document CHEMBL1131141, “Novel 1,1,3-trioxo-2H,4H-thieno[3,4-e][1,2,4]thiadiazine derivatives as non-nucleoside reverse transcriptase inhibitors that inhibit human immunodeficiency virus type 1 replication” (J Med Chem, 1998).
# pEC50: −log10 of the molar value.
# Key:
# MT4 [1] = assay: Dose required to achieve 50% protection of MT-4 cells from HIV-1(IIIB) induced cytopathogenicity, determined by […] method.; type: functional, cell-based; details: Homo sapiens
# Method in brief: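 MT-4 cells infected with HIV-1(IIIB); value is the dose giving 50% protection against virus-induced cytopathogenicity, read out by MTT viability assay. Mean of at least two separate experiments.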
# [2] = test system: Human immunodeficiency virus 1; assay: Selectivity index was measured as the ratio of CC50(HIV-1) to that of EC50(HIV-1); SI Selectivity Index; type: functional
# MT4 [3] = assay: Dose required to reduce the viability of mock-infected cells by 50%, determined by MTT method.; type: functional; details: Homo sapiens
# Method in brief: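 Mock-infected MT-4 cells; value is the dose lowering cell viability by 50%, read out by MTT assay. Mean of at least two separate experiments.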
# [4] = Selectivity index was measured as the ratio of CC50(HIV-1) to that of EC50(HIV-1); type: functional
Compound,pEC50 (MT4 [1]),SI [2],CC50 (MT4 [3]),SI [4]
N#CCN1C(=O)N(Cc2ccccc2)S(=O)(=O)c2ccsc21,5.52,73,219 µM,
CCN1C(=O)N(Cc2cccc(Cl)c2)S(=O)(=O)c2cscc21,5.68,>334,> 701 µM,
CN1C(=O)N(Cc2ccccc2)S(=O)(=O)c2nn(C)cc21,< 3.30,<1,498 µM,
O=C1N(Cc2ccccc2)c2cc(Cl)sc2S(=O)(=O)N1Cc1ccccc1,5.35,>26,> 119 µM,
C#CCN1C(=O)N(Cc2ccccc2)S(=O)(=O)c2cscc21,6.00,>376,> 376 µM,
CN1C(=O)N(Cc2ccccc2Cl)S(=O)(=O)c2cscc21,< 3.35,<1,446 µM,
CN1C(=O)N(Cc2ccc(Cl)cc2)S(=O)(=O)c2cscc21,< 3.38,<1,417 µM,
CCN1C(=O)N(Cc2c(Cl)cccc2Cl)S(=O)(=O)c2cscc21,< 4.13,<1,74.1 µM,
N#CCN1C(=O)N(CCc2ccccc2)S(=O)(=O)c2cscc21,5.44,11,40.3 µM,
Cc1cn([C@H]2C[C@H](N=[N+]=[N-])[C@@H](CO)O2)c(=O)[nH]c1=O [ZIDOVUDINE],9.15,,35.6 µM,50600
Cc1ccnc2c1NC(=O)c1cccnc1N2C1CC1 [NEVIRAPINE],7.52,22800,683 µM,
CCN1C(=O)N(Cc2ccccc2Cl)S(=O)(=O)c2cscc21,5.14,83,605 µM,
O=C1N(Cc2ccccc2)c2cscc2S(=O)(=O)N1Cc1ccccc1,5.66,>296,> 650 µM,
C#CCN1C(=O)N(Cc2cccc(Cl)c2)S(=O)(=O)c2cscc21,7.00,657,65.7 µM,
O=C1N(Cc2ccc(Cl)cc2)c2cscc2S(=O)(=O)N1Cc1ccccc1,5.85,13,18.6 µM,
N#CCN1C(=O)N(Cc2cccc(Cl)c2)S(=O)(=O)c2cscc21,7.05,>3778,> 340 µM,
CN1C(=O)N(Cc2c(Cl)cccc2Cl)S(=O)(=O)c2cscc21,< 3.28,<1,528 µM,
O=C1N(Cc2ccccc2Cl)c2cscc2S(=O)(=O)N1Cc1ccccc1,7.00,>1190,> 119 µM,
CCN1C(=O)N(Cc2ccccc2)S(=O)(=O)c2ccsc21,4.69,18,374 µM,
CCOC(=O)CN1C(=O)N(Cc2ccccc2)S(=O)(=O)c2cscc21,5.13,18,130 µM,

Compound,pEC50 (MT4 [1]),SI [2],CC50 (MT4 [3]),SI [4]
CCN1C(=O)N(CCc2ccccc2)S(=O)(=O)c2cscc21,5.07,38,330 µM,
CCCN1C(=O)N(Cc2ccccc2)S(=O)(=O)c2ccsc21,< 3.39,,403 µM,
CN1C(=O)N(Cc2ccccc2)S(=O)(=O)c2cscc21,5.57,196,528 µM,
N#CCN1C(=O)N(Cc2cccc(F)c2)S(=O)(=O)c2cscc21,7.30,1872,93.6 µM,
N#CCN1C(=O)N(Cc2ccccn2)S(=O)(=O)c2cscc21,5.96,>340,> 374 µM,
CCN1C(=O)N(Cc2ccc(Cl)cc2)S(=O)(=O)c2cscc21,< 3.56,<1,273 µM,
O=C1N(Cc2cccc(Cl)c2)c2cscc2S(=O)(=O)N1Cc1ccccc1,6.10,>149,> 119 µM,
CCN1C(=O)N(Cc2ccccc2)S(=O)(=O)c2nn(C)cc21,< 3.49,<1,321 µM,
O=C1N(Cc2ccccc2)c2cscc2S(=O)(=O)N1Cc1ccccn1,6.40,415,166 µM,
N#CCN1C(=O)N(Cc2ccccc2)S(=O)(=O)c2cscc21,6.05,559,503 µM,
N#CCN1C(=O)N(Cc2cccnc2)S(=O)(=O)c2cscc21,6.70,>750,> 150 µM,
N#CCN1C(=O)N(Cc2ccccc2)S(=O)(=O)c2sc(Cl)cc21,4.61,6,152 µM,
N#CCN1C(=O)N(Cc2cccc(Br)c2)S(=O)(=O)c2cscc21,7.05,762,68.6 µM,
O=C1N(Cc2ccccc2)c2sccc2S(=O)(=O)N1Cc1ccccc1,5.08,>78,> 650 µM,
O=C1N(Cc2ccccc2)c2cscc2S(=O)(=O)N1CCc1ccccc1,4.96,21,226 µM,
CN1C(=O)N(Cc2cccc(Cl)c2)S(=O)(=O)c2cscc21,5.12,>96,> 729 µM,
N#CCN1C(=O)N(Cc2cc(F)cc(F)c2)S(=O)(=O)c2cscc21,6.52,340,102 µM,
CCN1C(=O)N(Cc2ccccc2)S(=O)(=O)c2cscc21,5.60,>310,> 775 µM,
CCN1C(=O)N(Cc2ccccn2)S(=O)(=O)c2cscc21,4.38,>9,> 387 µM,
CN1C(=O)N(Cc2ccccc2)S(=O)(=O)c2ccsc21,< 3.09,,> 811 µM,
